Results on 4 compounds are retold here after article PMC5253108 (European journal of medicinal chemistry, 2016).

Molecules are shown by their SMILES. Where two headings read alike, the source gives them in different places.

Data set [1] can be described thus: In vitro liver microsomal stability. The settings on record: mouse liver microsomes, 1 h. It counts as in vitro ADME, mouse. A general note: Liver microsomes are a subcellular fraction often used to study metabolism.
In another data set the test system is HEK293 kidney cells. The class given is cell-based. The settings on record: 48 hours, Cell-Titer Glo.
Another data set concerns HepG2 liver cells. As to the kind of experiment: In vitro cytotoxicity, Cell-Titer Glo viability, HepG2. It counts as cell-based. The settings on record: 48 hours.
Data set [2] concerns BEAS2B lung epithelial cells. As to the kind of experiment: In vitro cytotoxicity, Cell-Titer Glo viability, BEAS2B. The settings on record: 48 hours. It counts as cell-based.
Data set [3] relates to guinea pig tracheal rings. The settings on record: cited from earlier work.
The test system of data set [4] is ovalbumin (S/C) BALB/c mice. The settings on record: given repeatedly over five days; listed as ethyl ester of XHE-III-74; cited from earlier work.
Data set [5] relates to Swiss Webster mice. The settings on record: cited from earlier work.
For data set [6] the following is noted: mouse, cited from earlier work.
Data set [7] can be described thus: In vitro liver microsomal stability. The settings on record: liver microsomes. The class given is in vitro ADME.
Another data set concerns rats. As to the kind of experiment: Sensorimotor impairment in rats. The class given is in vivo, rat. The settings on record: 15 mg/kg, unpublished results.
The test system of data set [8] is murine house dust mite model of asthma. The settings on record: cited from earlier work.
Another data set concerns airway smooth muscle. The settings on record: cited from earlier work.
Another data set relates to mice. The settings on record: aerosol delivery in mice; cited from earlier work.
Data set [9] in a line: Pharmacokinetic study in mice. The class given is in vivo, mouse.
A further data set relates to airway eosinophilia. The settings on record: cited from earlier work.
A further data set has as its target α4β3γ2 GABAAR (Homo sapiens, UniProt P18507+P48169). As to the kind of experiment: GABA induced current potentiation, α4β3γ2 GABAAR. The class given is biochemical. The settings on record: 1 µM compound, GABA EC20 concentration.
Data set [10] deals with guinea pig tracheal rings. The settings on record: 50 µM compound, substance P contracted rings.
Data set [11] relates to ovalbumin (S/C) BALB/c mice. The class given is in vivo, mouse. The settings on record: 40 mg/kg i.p. for 5 days, 12.5 mg/ml methacholine challenge, p<0.05. In a few lines:
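BALB/c mice were sensitized by ovalbumin injections (2 mg/kg/d in 2 mg alum, days 0, 7, 14) and challenged intranasally with ovalbumin (1.6 mg/kg/d, days 23–27); controls were saline-challenged. Test compound was given i.p. twice daily during the challenge period. Conscious mice had non-invasive sRaw measured after 1 min aerosolized PBS or methacholine (1.56–12.5 mg/mL), averaged over 3 min. Analysis used two-way repeated-measures ANOVA with Bonferroni post-test.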

Data set [12] relates to Swiss Webster mice. As to the kind of experiment: Rotarod assay of sensorimotor coordination in mice. The settings on record: 40 mg/kg i.p., Swiss Webster mice, 10, 30 and 60 min. On the technique in general: In the rotarod test animals must keep their balance on a rotating rod.

One may read the fraction remaining as what is left of the initial amount, in per cent. For orientation: AUC means concentration integrated over time. Read a high AUC as more exposure.

Chain of α4β3γ2 GABAAR (P48169 36-554): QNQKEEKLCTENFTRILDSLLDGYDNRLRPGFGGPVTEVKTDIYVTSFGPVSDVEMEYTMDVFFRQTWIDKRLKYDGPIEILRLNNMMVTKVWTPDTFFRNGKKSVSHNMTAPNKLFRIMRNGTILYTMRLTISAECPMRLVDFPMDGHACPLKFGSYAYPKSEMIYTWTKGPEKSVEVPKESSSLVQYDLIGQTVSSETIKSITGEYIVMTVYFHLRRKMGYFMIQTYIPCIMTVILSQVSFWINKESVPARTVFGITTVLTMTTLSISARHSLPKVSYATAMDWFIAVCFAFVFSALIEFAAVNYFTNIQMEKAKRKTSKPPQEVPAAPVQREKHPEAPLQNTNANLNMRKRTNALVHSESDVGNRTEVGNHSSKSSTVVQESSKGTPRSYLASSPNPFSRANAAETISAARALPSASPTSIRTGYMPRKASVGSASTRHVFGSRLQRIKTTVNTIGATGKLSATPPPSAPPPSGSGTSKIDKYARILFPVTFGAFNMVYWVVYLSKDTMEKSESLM
Chain of α4β3γ2 GABAAR (P28472 26-473 partner): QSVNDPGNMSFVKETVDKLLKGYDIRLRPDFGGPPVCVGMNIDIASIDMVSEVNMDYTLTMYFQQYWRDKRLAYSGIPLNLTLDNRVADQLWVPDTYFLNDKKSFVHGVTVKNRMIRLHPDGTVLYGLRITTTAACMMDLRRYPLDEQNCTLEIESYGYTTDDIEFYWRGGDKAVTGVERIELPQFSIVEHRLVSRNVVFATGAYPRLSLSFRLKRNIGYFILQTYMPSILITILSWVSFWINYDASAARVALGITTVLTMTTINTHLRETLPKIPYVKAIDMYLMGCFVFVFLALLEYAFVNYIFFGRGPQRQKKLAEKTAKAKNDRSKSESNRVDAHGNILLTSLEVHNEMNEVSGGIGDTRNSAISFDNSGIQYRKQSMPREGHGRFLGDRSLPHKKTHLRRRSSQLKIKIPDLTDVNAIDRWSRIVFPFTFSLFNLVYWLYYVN
Chain of α4β3γ2 GABAAR (P18507 40-475): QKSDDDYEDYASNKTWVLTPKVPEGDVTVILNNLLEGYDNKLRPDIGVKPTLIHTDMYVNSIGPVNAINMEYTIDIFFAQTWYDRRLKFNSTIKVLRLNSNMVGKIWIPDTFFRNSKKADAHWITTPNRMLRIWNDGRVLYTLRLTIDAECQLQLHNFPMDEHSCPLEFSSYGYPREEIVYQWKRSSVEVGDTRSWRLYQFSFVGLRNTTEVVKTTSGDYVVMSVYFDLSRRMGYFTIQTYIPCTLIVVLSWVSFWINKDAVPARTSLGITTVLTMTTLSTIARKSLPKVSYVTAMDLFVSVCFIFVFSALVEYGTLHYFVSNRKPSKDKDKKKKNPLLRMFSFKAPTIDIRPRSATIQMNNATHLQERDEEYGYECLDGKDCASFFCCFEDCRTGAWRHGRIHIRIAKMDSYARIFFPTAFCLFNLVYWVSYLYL

As to `CCOC(=O)c1ncn2c1[C@@H]1CCCN1C(=O)c1cc(OC)ccc1-2` [Compound 5], the “loss at 1 h in mouse liver microsomes” value in data set [1] was “less than 20%”. Also, the “Toxicity in HEK293 (Kidney) LD50” value in the data set on HEK293 kidney cells is more than 400 µM. The “Toxicity in HEPG2 (Liver) LD50” value in the data set with HepG2 liver cells is reported as more than 400 µM. The “Toxicity in BEAS 2B (Lung) LD50” value in data set [2] is reported as more than 400 µM. Further, the “airway muscle constriction caused by substance P” value in data set [3] was “significantly reduced airway muscle constriction”. Further, the “airway hyperresponsiveness in ovalbumin S/C asthma model” value in [4] is recorded as “reduced airway hyperresponsiveness”. Moreover, the “sensorimotor impairment on rotarod” value with Swiss Webster mice [5] (published previously) is “weakly induced sensorimotor impairment”. Further, the “AUC for lung exposure” value in [6] (same dose as 16, lung) was 4516 ng·min/mL. Also, the t1/2 in data set [6] (same dose as 16) is recorded as 16.3 min.

For `COc1ccc2c(c1)C(=O)N1CCC[C@H]1c1c(C(=O)OC(C)(C)C)ncn1-2` [Compound 7, (S)-tert-Butyl-7-methoxy-9-oxo-11,12,13,13a-tetrahydro-9H-benzo[e]imidazo[5,1-c]pyrrolo[1,2-a][1,4]diazepine-1-carboxylate], the “stability in the presence of human liver microsomes” value in data set [7] was “stable”. The “Toxicity in HEK293 (Kidney) LD50” value with HEK293 kidney cells was more than 100 µM. The “Toxicity in HEPG2 (Liver) LD50” value in the data set on HepG2 liver cells was more than 400 µM. Also, in data set [2], the “Toxicity in BEAS 2B (Lung) LD50” value is on record as more than 200 µM. Further, in the data set with rats, the “sensorimotor impairment in rats” value is recorded as “induced sensorimotor impairment”. Also, in data set [3], the “airway muscle constriction caused by substance P” value is “significantly reduced airway muscle constriction”. The “airway resistance in murine house dust mite model” value in [8] is recorded as “reduced airway resistance”. Moreover, the “relaxation of pre-contracted airway smooth muscle” value in the data set on airway smooth muscle was “relaxed pre-contracted airway smooth muscle”. Further, the “airway hyperresponsiveness after aerosol delivery” value with mice is recorded as “reduces airway hyperresponsiveness”.

Turning to `COc1ccc2c(c1)C(=O)N1CCC[C@H]1c1c(C(=O)O)ncn1-2` [Compound 9, (S)-7-Methoxy-9-oxo-11,12,13,13a-tetrahydro-9H-benzo[e]imidazo[5,1-c]pyrrolo[1,2-a][1,4]di-azepine-1-carboxylic acid], the share remaining at 1 h in data set [7] (human) was less than 80%. For the same compound, the “Toxicity in HEK293 (Kidney) LD50” value in the data set on HEK293 kidney cells was more than 400 µM. Moreover, the “Toxicity in HEPG2 (Liver) LD50” value in the data set with HepG2 liver cells was more than 400 µM. Besides, the “Toxicity in BEAS 2B (Lung) LD50” value in data set [2] is more than 400 µM. Further, the “metabolite in blood samples” value in data set [9] (after 5 mg/kg i.p. of 16, mouse blood) was “not detected in any blood samples”. Moreover, in [3], the “airway muscle constriction caused by substance P” value is “significantly reduced airway muscle constriction”. The “airway eosinophilia” value is “decreased airway eosinophilia” with airway eosinophilia and “significantly reduced airway eosinophilia” in the data set on airway eosinophilia (listed as XHE-III-74A). The “CNS effects” value with Swiss Webster mice [5] is “no CNS effects”.

In the case of `COc1ccc2c(c1)C(=O)N1CCC[C@H]1c1c(C(=O)N(C)C)ncn1-2` [Compound 16], the “loss at 1 h in mouse liver microsomes” value in [1] is reported as “less than 20%”. Further, the “Toxicity in HEK293 (Kidney) LD50” value in the data set on HEK293 kidney cells is more than 400 µM. Also, the “Toxicity in HEPG2 (Liver) LD50” value in the data set with HepG2 liver cells is on record as more than 400 µM. In data set [2], the “Toxicity in BEAS 2B (Lung) LD50” value is more than 400 µM. Moreover, the “potentiation of GABA induced current, α4β3γ2 GABAAR” value at α4β3γ2 GABAAR is 319%. Further, the “time to airway smooth muscle relaxation effect” value in [10] was not above 15 min. For the same compound, in data set [11], the “specific airway resistance (sRAW) vs vehicle, 5 day treatment” value was “significant reduction in sRAW”. Moreover, in data set [9] (mouse, 5 mg/kg i.p.), the “blood brain barrier penetration” value is listed as “did penetrate the blood brain barrier”. The AUC in data set [9] (mouse, lung, ip, 5 mg/kg) is 12.7 ng·h/mL. Besides, in the data set on Swiss Webster mice [12], the “sensorimotor impairment on rotarod” value is “did not induce sensorimotor impairment”.
